# MrgX1 allo act: allosterically activates human MrgX1 receptor signaling; Q96LB2; MrgX1-HEK293, Fluo-4 calcium flux, FDSS; stronger effect = higher value; B-score at 10 µM; actives 0.63% (n = 310,000); AID 588675;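 active means plate-corrected calcium response at least 3 library SD above typical, normal starting fluorescence, not activating the receptor alone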;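 further: compound read alongside a low EC10 to EC30 dose of BAM8-22 agonist; peak minus trough fluorescence over baseline measured at the second addition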
# Target sequence (Q96LB2 whole entry, looked up): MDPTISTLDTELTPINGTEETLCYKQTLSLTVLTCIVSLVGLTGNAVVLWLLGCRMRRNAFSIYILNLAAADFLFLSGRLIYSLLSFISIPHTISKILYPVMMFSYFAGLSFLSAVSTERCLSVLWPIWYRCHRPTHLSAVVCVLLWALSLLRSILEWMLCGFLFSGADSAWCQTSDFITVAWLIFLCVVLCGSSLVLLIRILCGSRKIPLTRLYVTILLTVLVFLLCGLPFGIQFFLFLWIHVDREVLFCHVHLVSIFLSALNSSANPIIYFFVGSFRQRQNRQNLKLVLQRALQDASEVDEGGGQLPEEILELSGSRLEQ
# RGS4 block: inhibitors of human RGS4 | HEK293 M3R/RGS4 inducible, Fluo-4 calcium flux; stronger effect = higher value; triggered by carbachol at its EC20 | actives 0.45% (n = 310,000) | AID 463165 | B-score at 10 µM | P49798;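 active means B-score, a plate-corrected calcium signal, over three deviations above library mean, with baseline fluorescence within five deviations of library mean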;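 further: RGS4 expression induced by doxycycline in cells with stable M3 receptor; B-score is computed from the integrated fluorescence ratio over baseline after carbachol; higher B-score means a larger calcium signal and so more RGS4 inhibition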
# Target sequence (P49798 whole entry, looked up): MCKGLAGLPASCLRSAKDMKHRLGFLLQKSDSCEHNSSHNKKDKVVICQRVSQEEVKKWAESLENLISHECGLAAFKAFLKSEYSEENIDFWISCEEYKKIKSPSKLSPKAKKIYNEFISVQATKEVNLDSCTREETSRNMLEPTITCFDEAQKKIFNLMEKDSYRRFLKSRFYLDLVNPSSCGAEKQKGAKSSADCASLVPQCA
# RGS4 pot: RGS4 potentiation or activation; HEK293 M3R/inducible RGS4, carbachol calcium flux Fluo4; stronger effect = lower value; B-score at 10 µM; actives 0.92% (n = 310,000); AID 463111;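 active means B-score of the integrated calcium signal more than 4 SD below the library mean, with starting fluorescence not abnormally high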;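 further: negative B-score means reduced calcium response which marks RGS4 activation or potentiation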
#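 Material: Inducible-RGS4 HEK293 cells carrying M3 receptor; also added: carbachol at ECmax as muscarinic agonist stimulus; incubation: compound preincubation 20 min at room temperature before agonist; signal: Fluo4-AM (2 µM) calcium-flux fluorescence, kinetic read; measure: integrated calcium ratio converted to B score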
# MrgX1 antagonist: antagonists of human MrgX1 receptor. MRGX1-HEK293 calcium flux, Fluo-4, BAM8-22 antagonism; stronger effect = lower value. B-score at 10 µM. actives 1.3% (n = 310,000). AID 588676;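 active means calcium-response B-score plate-corrected more than 3 library SD below zero, starting fluorescence within 5 deviations, no agonist response on first addition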;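 further: peak minus trough fluorescence over baseline after final BAM8-22 challenge near maximal dose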
# MrgX1 agonist: agonists of human MrgX1 receptor. Q96LB2. MrgX1-HEK293 cells, Fluo-4 calcium fluorescence, agonist mode; stronger effect = higher value. B-score at 10 µM. actives 0.44% (n = 310,000). AID 588627;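 active means calcium response B-score plate-corrected fluorescence ratio at least 3 library SD, with starting fluorescence B-score inside 5 SD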
#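 Assay system: stable human MrgX1 HEK293 cell line. Quantity: 15,000 cells per well. Schedule: cells plated overnight, dye loaded 0.5 h 37 °C, 0.5 h room temperature. Detection: Fluo-4 NW calcium-flux fluorescence, kinetic read. Read-out basis: peak-minus-minimum fluorescence over baseline, converted to B scores. Control set: positive and negative control wells on each plate.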
# * hit, by the source's call; i = inactive; nt = no result shown. Shown are actives, neighbours in structure and some others; about 3.5% of the full set was active somewhere.
SMILES,MrgX1 allo act,RGS4 block,RGS4 pot,MrgX1 antagonist,MrgX1 agonist
COc1ccc(C2(O)CC3CCC(C2)N3c2cc(C)nc(-c3ccccc3)n2)cc1 (configuration not stated),i,i,i,i,i
C#CCOCCOCCOCCNc1nc(N2CCN(C(=O)CCCCCCCCCCNC(=O)Cn3cc(CCCCCN)nn3)CC2)nc(N2CCN(C(=O)CCCCCCCCCCNC(=O)[C@H]([C@@H](C)CC)n3cc(CCCCCN)nn3)CC2)n1,i,nt,nt,i,51*
O=C(c1ccc(Cl)c(Cl)c1)N1CCN(c2ccccn2)CC1,i,i,i,i,i
COc1ccc(-c2noc(CN(C(=O)c3ccc4c(c3)OCO4)C(C)C)n2)cc1,i,i,i,i,i
O=C(O)CCCCCN1C(=O)/C(=C\c2ccncc2)SC1=S,i,i,i,i,34*
CC1(C)CC(=O)C([N+](=O)[O-])=C(NCCCC(=O)O)C1,i,i,i,-5.4*,i
CN(C)CC/C=C1/c2ccccc2CS(=O)(=O)c2ccccc21,i,i,i,i,i
Cc1ccc(N2CCN(S(=O)(=O)c3ccc4c(c3)NC(=O)C(C)C(=O)N4)CC2C)cc1 (configuration not stated),i,i,i,-7.6*,i
Cc1onc(-c2c(F)cccc2Cl)c1C(=O)N1CCc2ccccc2C1,i,i,i,i,i
O=C(Nc1cccc(Cl)c1)C1C2CCC3C(CCC21)C3(Cl)Cl (configuration not stated),i,i,-7.5*,i,i
Cc1c(C(=O)/C=C/c2cccs2)oc2ccc(F)cc12,i,i,i,-6*,i
CCCn1c(N2CCN(C(=O)Nc3ccccc3)CC2)nc2ccccc21,i,i,i,i,i
CCc1cc[n+](-c2nc3ccccc3nc2[N-]S(=O)(=O)c2ccc(Br)s2)cc1,i,i,i,-6.5*,i
COC(=O)/C=C1/S/C(=N/NC(=O)c2ccccc2C)NC1=O,i,i,i,-8.2*,i
COc1ccccc1-c1cc(C(F)(F)F)nc(S(C)(=O)=O)n1,i,i,i,i,i
CCN1/C(=C/C=C/c2oc3ccc4ccccc4c3[n+]2CC)Oc2ccc3ccccc3c21,i,i,-9*,-7.8*,i
CCOc1ccc(N(CC(=O)Nc2cc(Cl)ccc2C)S(C)(=O)=O)cc1,i,i,i,i,i
CCc1ccccc1S(=O)(=O)Cc1ccc(C(=O)N2CCN(c3ccccc3OC)CC2)o1,i,i,-7.7*,i,i
CCOC(=O)C1(CCOc2ccccc2)CCN(Cc2ccc(COC)o2)CC1,i,i,i,i,32*
COc1ccc(-c2noc(N3CCC(C(=O)NCCCN4CCCC(C)C4)CC3)n2)cc1 (configuration not stated),i,i,i,i,i
COc1ccc(N(C)S(=O)(=O)c2cccc(C(=O)N(C)Cc3ccc(C)o3)c2)cc1,i,i,i,i,i
Nc1c(C(=O)Nc2ccc(F)cc2)sc2nc(-c3ccco3)ccc12,i,i,i,-4.9*,i
COc1ccccc1Oc1ccc(S(=O)(=O)N2CCCCC2C)cc1 (configuration not stated),i,i,i,i,i
O=S1(=O)CCOCCCN1Cc1ccc(Cl)cc1,i,i,i,i,i
CN(C)c1ccc(/C=C/c2nc3ccccc3s2)cc1,i,i,-7.5*,-6.3*,i
SMILES,MrgX1 allo act,RGS4 block,RGS4 pot,MrgX1 antagonist,MrgX1 agonist
CCCCNC(=O)CCn1c(=O)c2ccccc2n(Cc2ccc(F)cc2)c1=O,i,i,i,i,i
CNc1c(NS(=O)(=O)c2ccc(Cl)s2)c(=O)oc2ccccc12,i,i,i,i,i
CCCCCCCCCCOC(=O)Cn1c(COc2cccc(C)c2)[n+](C)c2ccccc21,i,i,-8.5*,-5.9*,i
C=CCn1c(SCC(=O)c2ccc(Br)cc2)nnc1C(CC(C)C)NC(=O)c1cccs1 (configuration not stated),i,i,i,-6.1*,i
CCN(Cc1ccc(C#CCCO)cc1)CC1CCCN(CCc2cccc(OC)c2)C1 (configuration not stated),i,i,-7*,i,i
Cc1ccc(SCC(=O)OCC(=O)N(C)CC(=O)Nc2ccc(F)cc2)cc1C,i,i,i,i,48*
COc1cc2c(cc1OC)C(COc1cccc(C(F)(F)F)c1)NCC2 (configuration not stated),i,i,i,i,i
O=Nc1c(-c2cccc([N+](=O)[O-])c2)nc2ncccn12,i,6.2*,i,i,i
O=C(CC1S/C(=N/N=C2CCCCCC2)NC1=O)Nc1ccccc1C(F)(F)F (configuration not stated),i,i,i,i,i
CCOC(=O)CC(=O)CSc1nc(-c2cccnc2)cc(C)c1C#N,i,i,i,-4.9*,i
O=C(Nc1ccc(Cl)cc1)Nc1ccc(N2CCCC2)c(S(=O)(=O)Nc2ccccc2Cl)c1,i,i,i,-6*,i
COc1ccc(Cl)cc1S(=O)(=O)NCc1nc2nc(C)cc(C)n2n1,i,i,i,i,i
COc1ccc(-n2ncc3c(N4CCN(Cc5ccccc5)CC4)ncnc32)cc1,i,i,-7.4*,i,i
Cc1ccc(-c2nc(CSc3nc4ccccc4c(=O)n3CCO)cs2)cc1,i,i,i,i,i
CCOc1ccc(-c2noc(CCCC(=O)NCC3CCCO3)n2)cc1OC (configuration not stated),i,i,i,i,i
COc1ccc(Nc2nc(-c3cccs3)nc3ccccc23)cc1S(=O)(=O)N1CCOCC1,i,i,-7.3*,i,i
Cc1onc(-c2cccc(Cl)c2Cl)c1C(=O)O/N=C(\N)c1ccc([N+](=O)[O-])o1,i,i,-8.7*,i,i
COc1ccc(/C=C/C(=O)OCCCN(C)C)cc1,i,i,i,i,i
CCOC(=O)C1(CCCc2ccccc2)CCN(C(=O)C2CCCN(C(N)=O)C2)CC1 (configuration not stated),i,i,i,i,i
Cc1cc(C(=O)NC2CCCCC2)c2cc(F)ccc2n1,i,i,i,i,i
COc1ccc(C(=O)Nc2c(N)nc(SCC(=O)Nc3ccc(NC(C)=O)cc3)[nH]c2=O)cc1,i,i,i,-4.9*,i
N#C/C(=C\c1ccc(C#N)cc1)C(=O)N1CCCC1,i,5.1*,i,i,i
COc1ccc(C2=NS(=O)(=O)N(C)C(C(=O)N3CCCCC3C)=C2)cc1 (configuration not stated),i,i,i,i,i
O=C(NCCCN1CCCC(O)C1)c1cc(COc2ccc(F)cc2F)on1 (configuration not stated),i,i,i,i,i
O=C1C(=O)N(Cc2ccccc2)C(=O)N1CCN1C(=O)c2ccccc2C1=O,i,i,i,i,i

# Compound activity as filed in PubChem BioAssay.
